A selection: hits, their analogues and other compounds. The true share with any hit is near 1.4%.
Tn6 DDE FP: inhibitors of Tn6 peptide binding to human fibrin DD(E). P02675. Fibrin DD(E) TRITC-Tn6 fluorescence polarization displacement. inhibition, % at 8.3 µM. 0.21% of 370,000 active. AID 720509;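 active means inhibition above a per-campaign cutoff: mean of compounds within control limits plus 3 SD, cut at about 15% in these data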;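 further: 0% = median of all compound wells on the plate and 100% = blocking peptide control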
Target sequence (P02675 whole entry, looked up): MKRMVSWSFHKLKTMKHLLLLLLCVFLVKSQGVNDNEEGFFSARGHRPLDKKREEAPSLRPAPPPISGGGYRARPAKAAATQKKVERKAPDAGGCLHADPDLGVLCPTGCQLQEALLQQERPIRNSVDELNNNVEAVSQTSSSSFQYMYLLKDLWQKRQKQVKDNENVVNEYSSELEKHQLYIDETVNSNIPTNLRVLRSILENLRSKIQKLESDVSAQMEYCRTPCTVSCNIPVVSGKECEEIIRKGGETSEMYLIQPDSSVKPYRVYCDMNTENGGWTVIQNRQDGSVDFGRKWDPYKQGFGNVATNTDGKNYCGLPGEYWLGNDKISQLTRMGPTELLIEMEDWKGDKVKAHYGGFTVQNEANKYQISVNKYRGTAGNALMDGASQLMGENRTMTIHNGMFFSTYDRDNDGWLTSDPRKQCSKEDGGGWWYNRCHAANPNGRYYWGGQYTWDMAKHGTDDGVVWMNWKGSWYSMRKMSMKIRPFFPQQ
H9c2 TAG inh: inhibitors of triacylglycerol accumulation | H9c2 cells, Nile Red lipid (TAG) fluorescence; cells loaded with 200 µM oleic acid | inhibition, % at 12.5 µM | 0.66% of 230,000 active | AID 651582;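 active means pattern-corrected inhibition of lipid staining of at least 50% with the nuclear-stain viability signal not falling by more than 50%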;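 further: 0% = DMSO wells and 100% = triacsin C control wells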
Cardio protect: myocardial damage modulation in H9c2 cells; protection from H2O2 cell death, % at 20 µM; AID 588492; H9c2 cardiomyocytes, H2O2 injury protection, ATPLite, 2 h; 0.63% of 360,000 active;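 active means compounds giving at least 50% protection of heart cells from peroxide-induced death in the single-dose screen, raw or plate-pattern-corrected value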;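 further: 0% = DMSO wells with peroxide and 100% = DMSO wells without peroxide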
MT1-MMP act inh: blocks activation of human MT1-MMP; P50281; HT1080 RFP-PRO-GFP cells, GFP/RFP ratio fluorescence, overnight; percent of plate control window, DMSO zero; GFP/RFP ratio change, % at 20 µM; 0.061% of 360,000 active; AID 651647;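 active means GFP/RFP ratio change of at least 30% with cell ATP level not reduced by more than half and red fluorescence within 50% of control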
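Test system: HT1080 cells expressing an RFP-PRO-GFP fluorescent reporter construct / Compound dosing: single-point 20 µM compound, 1% DMSO / Schedule: cells overnight before dosing, compound overnight, 37 °C, 5% CO2 / Evaluation: GFP/RFP fluorescence ratio / Control set: DMSO and RFP-L50D-GFP cell wells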
DDE Tn7 FP inh: DD(E)-Tn7 binding inhibition, primary FP screen. P02675. FP displacement of FITC-Tn7 peptide from fibrin DD(E); 0% = median of compound wells per plate. inhibition, % at 8.3 µM. 0.13% of 370,000 active. AID 720508;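 active means inhibition above the mean of compounds falling within the control limits plus 3 SD of them, cut at about 14% in these data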;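 further: 0% = plate median of compound wells and 100% = 10 µM Aha-Tn7 peptide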
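Assay system: human fibrin DD(E). Input: DD(E) 2 µM final. Medium: Tris buffer with calcium and detergent, pH 7.8. Compound dosing: single point at 8.3 µM. Timing: 10 min plus 3 h, room temperature. Technique: fluorescence polarization of the labelled Tn7 tracer. Read-out: percent inhibition. Replicates: singlicate testing.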
DAGLB inh: blocks human DAGLB lipase activity; HEK293T DAGLB membrane lysate, EnzChek fluorogenic substrate; inhibition, % at 5.17 µM; 0.059% of 340,000 active; AID 504411; in the data active means inhibition above about 34%;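 further: 0% = enzyme with vehicle and 100% = wells lacking enzyme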
DDE Tn7 confirm: DD(E)-Tn7 binding inhibition, FP confirmation; inhibition, % at 8.3 µM; 5% of 460 active; AID 720628; shares compounds with DDE Tn7 FP inh; FP displacement of TRITC-Tn7 peptide from DD(E); 0% set at plate's compound-well median;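 active means inhibition above the campaign cutoff, the mean of compounds within control limits plus 3 SD, cut at about 14% in these data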;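 further: 100% = median FP of high control wells holding Aha-Tn7 inhibitor peptide; displacers lower polarization since freed probe rises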
Tn7 DDE ctr: counter-screen for inhibitors of Tn7 peptide binding to fibrin DD(E). shares compounds with DDE Tn7 FP inh. TRITC-Tn7 probe displacement, fluorescence polarization. inhibition, % at 8.3 µM. 3% of 460 active. AID 720633;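 active means inhibition above the cutoff, the mean of compounds lying between the control bounds plus 3 SD of those compounds, cut at about 17% in these data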;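 further: 0% = median of compound sample wells and 100% = excess unlabeled Aha-Tn7 peptide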
* hit, by the source's call.

Cc1cc(C)cc(NC(=O)N2CCN(Cc3ccc4c(c3)OCO4)CC2)c1 was read as Tn6 DDE FP -2, H9c2 TAG inh -12, Cardio protect 5, MT1-MMP act inh 2, DDE Tn7 FP inh 14*, DAGLB inh -1, DDE Tn7 confirm 2 and Tn7 DDE ctr 0.
`COc1cc(CN2CCC(C(=O)NC(c3ccc(F)cc3)c3ccc4ccccc4n3)CC2)cc(OC)c1` (centres undefined) gave Tn6 DDE FP 0, H9c2 TAG inh 48, Cardio protect 2, MT1-MMP act inh 0 and DDE Tn7 FP inh -6.
`Cc1cc(C)nc(NS(=O)(=O)c2ccc(N/C=C\C(=O)c3ccc(Cl)cc3)cc2)n1` gave Tn6 DDE FP 0, Cardio protect -6, MT1-MMP act inh 1, DDE Tn7 FP inh 14*, DAGLB inh 4, DDE Tn7 confirm 1 and Tn7 DDE ctr -7.
For Cc1ccc(OCCC(=O)OCC(=O)N2CCN(S(=O)(=O)c3ccc(Cl)cc3)CC2)cc1 the results were Tn6 DDE FP 0, H9c2 TAG inh -5, Cardio protect -9, MT1-MMP act inh -2, DDE Tn7 FP inh 15*, DAGLB inh 3, DDE Tn7 confirm -4 and Tn7 DDE ctr -6.
`CN(C)C(=O)CN1C(=O)NC2(CCCc3ccccc32)C1=O` (centres undefined) gave Tn6 DDE FP -3, H9c2 TAG inh 5, Cardio protect 3, MT1-MMP act inh -4, DDE Tn7 FP inh 7 and DAGLB inh -3.
For O=C1C[C@@H](c2ccccc2)N=C2N(Cc3ccc4c(c3)OCO4)C/C(=C/c3ccccc3)N12 the results were Tn6 DDE FP 0 and DDE Tn7 FP inh -1.
For COc1ccc(NC(=S)N2CCN(Cc3ccccc3)CC2)c(OC)c1 the results were Tn6 DDE FP -3, H9c2 TAG inh 8, Cardio protect 0, MT1-MMP act inh 0, DDE Tn7 FP inh 15*, DAGLB inh -2, DDE Tn7 confirm 4 and Tn7 DDE ctr 6.
Screening COc1ccc(S[C@]2(C(=O)N3CCCC3)CC(=O)N(c3ccc4c(ccn4C)c3)[C@@H]2c2ccc(OC)cc2)cc1 returned Tn6 DDE FP 1 and DDE Tn7 FP inh 2.
For COc1ccc(-c2ccc([C@H]3[C@H]4C=CC[C@@H](C)[C@@H]4C(=O)N3Cc3ccccc3)c(F)c2)cc1OC the results were Tn6 DDE FP -9, H9c2 TAG inh -10, Cardio protect -12, MT1-MMP act inh -3, DDE Tn7 FP inh 14*, DAGLB inh -3, DDE Tn7 confirm 2 and Tn7 DDE ctr -12.
Screening c1ccc(-c2c[nH]c3ccc(OCc4ccc5ccccc5n4)c(-c4ccccc4)c23)cc1 returned Tn6 DDE FP 5 and DDE Tn7 FP inh 3.
C/C(=N\NC(=O)Cn1cnc2ccccc21)c1cccs1 was read as Tn6 DDE FP 0, H9c2 TAG inh 4, Cardio protect 1, MT1-MMP act inh 3, DDE Tn7 FP inh 17*, DAGLB inh 0, DDE Tn7 confirm 2 and Tn7 DDE ctr -4.
Screening CCN(CC)CCCNC(=O)C1(N[C@@H](Cc2c[nH]c3ccccc23)C(=O)NCC(OC)OC)CCCCC1 returned Tn6 DDE FP 0 and DDE Tn7 FP inh 10.
CCOC1OC(=O)C(Cl)=C1Nc1ccc(C)cc1C (centres undefined) was read as Tn6 DDE FP 4, Cardio protect -6, MT1-MMP act inh -1, DDE Tn7 FP inh -3 and DAGLB inh -1.
For CCc1ccc(CCNC(=O)OC2CCC23CCC(c2ccccc2)CC3)cc1 (centres undefined) the results were Tn6 DDE FP 1 and DDE Tn7 FP inh 0.
